Measurements published in ChEMBL document CHEMBL4261658, “4-Hydroxy-3-nitro-5-ureido-benzenesulfonamides Selectively Target the Tumor-Associated Carbonic Anhydrase Isoforms IX and XII Showing Hypoxia-Enhanced Antiproliferative Profiles” (J Med Chem, 2018).
pIC50, pKi: −log10 of the molar value.

Tests used:
Carbonic anhydrase 9 = Carbonic anhydrase 9 (Homo sapiens, UniProt Q16790); experiment: Inhibition of carbonic anhydrase 9 (unknown origin) preincubated for 15 mins by stopped flow CO2 hydration assay
Carbonic anhydrase 12 = Carbonic anhydrase 12 (Homo sapiens, UniProt O43570)
Carbonic anhydrase 12, sequence (O43570 whole entry): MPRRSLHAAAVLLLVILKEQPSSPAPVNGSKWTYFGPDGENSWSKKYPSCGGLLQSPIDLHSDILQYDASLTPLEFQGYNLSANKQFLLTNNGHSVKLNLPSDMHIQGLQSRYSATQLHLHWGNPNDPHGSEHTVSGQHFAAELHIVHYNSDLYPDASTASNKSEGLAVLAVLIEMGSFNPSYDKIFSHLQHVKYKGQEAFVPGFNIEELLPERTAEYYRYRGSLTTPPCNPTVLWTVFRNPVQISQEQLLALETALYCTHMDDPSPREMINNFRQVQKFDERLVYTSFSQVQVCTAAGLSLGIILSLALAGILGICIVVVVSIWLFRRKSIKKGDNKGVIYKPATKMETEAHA

PC-3 [1] = experiment: Cytotoxicity against human PC3 cells assessed as cell viability at 100 uM after 48 hrs under normoxic conditions by MTT assay (reference value: 100%); assay type: functional; settings: PC-3, 48 h, read-out: Activity
Summary of the method: (§1)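 Cells cultured in high-glucose DMEM with 20% FBS at 37 °C and 5% CO2, seeded at 1x10^4/well, then dosed 24 h later (0–200 μM) for 48 h. Hypoxia: 1% O2, 5% CO2, balance N2 in a hypoxic workstation; normoxia: 20% O2 in air, 5% CO2. MTT (1 mg/ml) for 30 min at 37 °C, formazan dissolved in DMSO, A550. Untreated control set to 100%; quadruplicates, ≥3 cell batches, mean ± S.E.M.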

HT-29 [2] = experiment: Cytotoxicity against human HT-29 cells assessed as reduction in cell viability after 48 hrs under normoxic conditions by MTT assay; assay type: functional, cell-based; settings: for pIC50: HT-29, 48 h; summary of the method: as §1
PC-3 [3] = experiment: Cytotoxicity against human PC3 cells assessed as cell viability at 30 uM after 48 hrs under hypoxic conditions by MTT assay (reference value: 100%); assay type: functional; settings: PC-3, 48 h, read-out: Activity; summary of the method: as §1
MDA-MB-231 [4] = experiment: Cytotoxicity against human MDA-MB-231 cells assessed as cell viability at 30 uM after 48 hrs under hypoxic conditions by MTT assay (reference value: 100%); assay type: functional; settings: MDA-MB-231, 48 h, read-out: Activity; summary of the method: as §1
HT-29 [5] = experiment: Cytotoxicity against human HT-29 cells assessed as cell viability at 100 uM after 48 hrs under hypoxic conditions by MTT assay (reference value: 100%); assay type: functional; settings: for viability at 100 µM: Homo sapiens, HT-29, 48 h, read-out: Activity; summary of the method: as §1
MDA-MB-231 [6] = experiment: Cytotoxicity against human MDA-MB-231 cells assessed as cell viability at 200 uM after 48 hrs under normoxic conditions by MTT assay (reference value: 100%); assay type: functional; settings: MDA-MB-231, 48 h, read-out: Activity; summary of the method: as §1
HT-29 [7] = experiment: Cytotoxicity against human HT-29 cells assessed as cell viability at 200 uM after 48 hrs under normoxic conditions by MTT assay (reference value: 100%); assay type: functional; settings: for viability at 200 µM: Homo sapiens, HT-29, 48 h, read-out: Activity; summary of the method: as §1
PC-3 [8] = experiment: Cytotoxicity against human PC3 cells assessed as reduction in cell viability after 48 hrs under normoxic conditions by MTT assay; assay type: functional, cell-based; settings: for pIC50: PC-3, 48 h; summary of the method: as §1
MDA-MB-231 [9] = experiment: Cytotoxicity against human MDA-MB-231 cells assessed as cell viability at 100 uM after 48 hrs under hypoxic conditions by MTT assay (reference value: 100%); assay type: functional; settings: MDA-MB-231, 48 h, read-out: Activity; summary of the method: as §1
HT-29 [10] = experiment: Cytotoxicity against human HT-29 cells assessed as reduction in cell viability after 48 hrs under hypoxic conditions by MTT assay; assay type: functional, cell-based; settings: for pIC50: HT-29, 48 h; summary of the method: as §1
HT-29 [11] = experiment: Cytotoxicity against human HT-29 cells assessed as cell viability at 30 uM after 48 hrs under normoxic conditions by MTT assay (reference value: 100%); assay type: functional; settings: for viability at 30 µM: Homo sapiens, HT-29, 48 h, read-out: Activity; summary of the method: as §1
MDA-MB-231 [12] = experiment: Cytotoxicity against human MDA-MB-231 cells assessed as reduction in cell viability after 48 hrs under normoxic conditions by MTT assay; assay type: functional, cell-based; settings: for pIC50: MDA-MB-231, 48 h; summary of the method: as §1
PC-3 [13] = experiment: Cytotoxicity against human PC3 cells assessed as cell viability at 30 uM after 48 hrs under normoxic conditions by MTT assay (reference value: 100%); assay type: functional; settings: PC-3, 48 h, read-out: Activity; summary of the method: as §1
MDA-MB-231 [14] = experiment: Cytotoxicity against human MDA-MB-231 cells assessed as cell viability at 100 uM after 48 hrs under normoxic conditions by MTT assay (reference value: 100%); assay type: functional; settings: MDA-MB-231, 48 h, read-out: Activity; summary of the method: as §1
HT-29 [15] = experiment: Cytotoxicity against human HT-29 cells assessed as cell viability at 200 uM after 48 hrs under hypoxic conditions by MTT assay (reference value: 100%); assay type: functional; settings: for viability at 200 µM: Homo sapiens, HT-29, 48 h, read-out: Activity; summary of the method: as §1
HT-29 [16] = experiment: Cytotoxicity against human HT-29 cells assessed as cell viability at 100 uM after 48 hrs under normoxic conditions by MTT assay (reference value: 100%); assay type: functional; settings: for viability at 100 µM: Homo sapiens, HT-29, 48 h, read-out: Activity; summary of the method: as §1
PC-3 [17] = experiment: Cytotoxicity against human PC3 cells assessed as cell viability at 200 uM after 48 hrs under normoxic conditions by MTT assay (reference value: 100%); assay type: functional; settings: PC-3, 48 h, read-out: Activity; summary of the method: as §1
PC-3 [18] = experiment: Cytotoxicity against human PC3 cells assessed as cell viability at 200 uM after 48 hrs under hypoxic conditions by MTT assay (reference value: 100%); assay type: functional; settings: PC-3, 48 h, read-out: Activity; summary of the method: as §1
MDA-MB-231 [19] = experiment: Cytotoxicity against human MDA-MB-231 cells assessed as cell viability at 30 uM after 48 hrs under normoxic conditions by MTT assay (reference value: 100%); assay type: functional; settings: MDA-MB-231, 48 h, read-out: Activity; summary of the method: as §1
MDA-MB-231 [20] = experiment: Cytotoxicity against human MDA-MB-231 cells assessed as reduction in cell viability after 48 hrs under hypoxic conditions by MTT assay; assay type: functional, cell-based; settings: for pIC50: MDA-MB-231, 48 h; summary of the method: as §1
PC-3 [21] = experiment: Cytotoxicity against human PC3 cells assessed as cell viability at 100 uM after 48 hrs under hypoxic conditions by MTT assay (reference value: 100%); assay type: functional; settings: PC-3, 48 h, read-out: Activity; summary of the method: as §1
HT-29 [22] = experiment: Cytotoxicity against human HT-29 cells assessed as cell viability at 30 uM after 48 hrs under hypoxic conditions by MTT assay (reference value: 100%); assay type: functional; settings: for viability at 30 µM: Homo sapiens, HT-29, 48 h, read-out: Activity; summary of the method: as §1
PC-3 [23] = experiment: Cytotoxicity against human PC3 cells assessed as reduction in cell viability after 48 hrs under hypoxic conditions by MTT assay; assay type: functional, cell-based; settings: for pIC50: PC-3, 48 h; summary of the method: as §1
MDA-MB-231 [24] = experiment: Cytotoxicity against human MDA-MB-231 cells assessed as cell viability at 200 uM after 48 hrs under hypoxic conditions by MTT assay (reference value: 100%); assay type: functional; settings: MDA-MB-231, 48 h, read-out: Activity; summary of the method: as §1

Row | Structure (SMILES) | pKi (Carbonic anhydrase 9) | pKi (Carbonic anhydrase 12) | viability at 100 µM (PC-3 [1]) | viability at 30 µM (PC-3 [3]) | viability at 30 µM (MDA-MB-231 [4]) | viability at 100 µM (HT-29 [5]) | viability at 200 µM (MDA-MB-231 [6]) | viability at 200 µM (HT-29 [7]) | viability at 100 µM (MDA-MB-231 [9]) | viability at 30 µM (HT-29 [11]) | viability at 30 µM (PC-3 [13]) | viability at 100 µM (MDA-MB-231 [14]) | viability at 200 µM (HT-29 [15]) | viability at 100 µM (HT-29 [16]) | viability at 200 µM (PC-3 [17]) | viability at 200 µM (PC-3 [18]) | viability at 30 µM (MDA-MB-231 [19]) | viability at 100 µM (PC-3 [21]) | viability at 30 µM (HT-29 [22]) | viability at 200 µM (MDA-MB-231 [24]) | also measured
1 | COc1cccc(NC(=O)Nc2cc(S(N)(=O)=O)cc([N+](=O)[O-])c2O)c1 | 6.34 | 6.28 |  |  |  |  |  |  |  |  |  |  |  |  |  |  |  |  |  |  | 
2 | NS(=O)(=O)c1cc([N+](=O)[O-])c(OC(=O)c2ccccc2)c([N+](=O)[O-])c1 | 7.05 | 7.15 |  |  |  |  |  |  |  |  |  |  |  |  |  |  |  |  |  |  | 
3 | Cc1cc(NC(=O)Nc2cc(S(N)(=O)=O)cc([N+](=O)[O-])c2O)ccc1F | 6.43 | 6.06 |  |  |  |  |  |  |  |  |  |  |  |  |  |  |  |  |  |  | 
4 | NS(=O)(=O)c1cc(NC(=O)Nc2ccc(F)cc2)c(O)c([N+](=O)[O-])c1 | 6.47 | 6.30 | 71.7% | 83% | 84.8% | 88.2% | 90.3% | 107% | 68.4% | 110% | 86.9% | 92.8% | 79.3% | 112% | 56.2% | 23.5% | 100% | 61.3% | 90.8% | 61.7% | Activity (HT-29 [2]): Dose-dependent effect; pIC50 (HT-29 [2]): < 3.70; Activity (PC-3 [8]): Dose-dependent effect; pIC50 (PC-3 [8]): < 3.70; Activity (HT-29 [10]): Dose-dependent effect; pIC50 (HT-29 [10]): < 3.70; Activity (MDA-MB-231 [12]): Dose-dependent effect; pIC50 (MDA-MB-231 [12]): < 3.70; Activity (MDA-MB-231 [20]): Dose-dependent effect; pIC50 (MDA-MB-231 [20]): < 3.70; Activity (PC-3 [23]): Dose-dependent effect; pIC50 (PC-3 [23]): 3.87
5 | CC(=O)Nc1nnc(S(N)(=O)=O)s1 [ACETAZOLAMIDE] |  |  |  |  |  |  |  |  |  |  |  |  |  |  |  |  |  |  |  |  | Activity (HT-29 [5]): 101.7%; Activity (HT-29 [7]): 96.9%; Activity (HT-29 [11]): 96.9%; Activity (HT-29 [15]): 90.9%; Activity (HT-29 [16]): 100.7%; Activity (HT-29 [22]): 107.6%
6 | NS(=O)(=O)c1ccc(NC(=O)Nc2ccc(F)cc2)cc1 [SLC-0111] |  |  | 109% | 90.8% | 103% | 71.5% | 56.9% | 35.6% | 107% | 62.4% | 109% | 86.6% | 56.4% | 50.3% | 83.1% | 95.8% | 83.4% | 106% | 85.3% | 103% | 
7 | NS(=O)(=O)c1cc(NC(=O)c2ccc(F)cc2)c(OC(=O)c2ccc(F)cc2)c([N+](=O)[O-])c1 | 7.00 | 6.68 | 13.9% | 95.7% | 92.9% | 24.2% | 85.8% | 6.6% | 13.3% | 62.8% | 51.6% | 89.3% | 8.4% | 5.7% | 10.2% | 15.6% | 89.5% | 29.9% | 96.6% | 13% | Activity (HT-29 [2]): Dose-dependent effect; pIC50 (HT-29 [2]): 4.39; Activity (PC-3 [8]): Dose-dependent effect; pIC50 (PC-3 [8]): 4.51; Activity (HT-29 [10]): Dose-dependent effect; pIC50 (HT-29 [10]): 4.23; Activity (MDA-MB-231 [12]): Dose-dependent effect; pIC50 (MDA-MB-231 [12]): < 3.70; Activity (MDA-MB-231 [20]): Dose-dependent effect; pIC50 (MDA-MB-231 [20]): 4.28; Activity (PC-3 [23]): Dose-dependent effect; pIC50 (PC-3 [23]): 4.25
